Here are results for 1 compound from ChEMBL document CHEMBL1166014, “Targeting efflux pumps-In vitro investigations with acridone derivatives and identification of a lead molecule for MDR modulation” (Bioorg Med Chem, 2010).

≈ marks a conversion by molar mass, not a printed value. Calls of active or inactive are those of the source. The rule behind the calls is not given here.

What is called MIC80 is the lowest concentration that inhibits either 80% of growth or 80% of the strains tested, depending on the study. Higher therefore signals weaker potency.

Test [1] concerns the target Multidrug resistance protein CDR1 (Candida albicans) (UniProt P43071). Nature of the test: Modulation of CDR1-mediated rhodamine 6G accumulation in Candida albicans CAI4 assessed as increase in R6G influx at 800 ug/ml after 180 mins by spectrofluorimetry. In a few lines: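 C. albicans CAI4 secondary culture (YEPD, 30 °C, ~5 h) washed in PBS, 2% suspension in PBS with 2 mM 2-deoxyglucose rocked 2 h; compound added at 800 µg/ml (MeOH/DMSO 1:1 solvent control), then R6G; aliquots over 0–180 min centrifuged, R6G left in supernatant measured as OD527.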

A short description of test [2]: Binding affinity to P-gp assessed as increase in basal protein activity at 5 uM after 30 mins by spectrophotometry. In short, it runs like this:
(§1)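 P-gp vesicles from DC-3F/ADX MDR cells; basal MgATP hydrolysis measured by PK/LDH-coupled NADH oxidation (PEP, NADH), with non-specific ATPase inhibitor; vesicles 5 min at 37 °C, compound added (final 0.05, 0.5, 5 µM) 5 min, MgATP then 20 min at 37 °C; A340 read twice 20 min apart; triplicate; verapamil, vinblastine, progesterone references.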

The nature of test [3]: Binding affinity to P-gp assessed as increase in basal protein activity at 0.05 uM after 30 mins by spectrophotometry. In short, it runs like this: as §1
In test [4] the test system is Candida albicans. Nature of the test: Antifungal activity at Candida albicans CAI4 after 48 hrs by ELISA. The test is classed as functional. The note with it: CAI4, 48 h. In a few lines: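 Broth microdilution; CAI4 streaked on YEPD, 30 °C 24 h; compounds serially diluted twofold in YEPD, solvent diluted alongside; growth control column; 30 °C 48 h; OD600 on plate reader; MIC80 = concentration giving 80% growth inhibition vs no-compound growth.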

Test [5] addresses T1, Multidrug resistance protein CDR2 (Candida albicans (strain SC5314 / ATCC MYA-2876) (Yeast)) (UniProt P78595).
T1 sequence (whole entry): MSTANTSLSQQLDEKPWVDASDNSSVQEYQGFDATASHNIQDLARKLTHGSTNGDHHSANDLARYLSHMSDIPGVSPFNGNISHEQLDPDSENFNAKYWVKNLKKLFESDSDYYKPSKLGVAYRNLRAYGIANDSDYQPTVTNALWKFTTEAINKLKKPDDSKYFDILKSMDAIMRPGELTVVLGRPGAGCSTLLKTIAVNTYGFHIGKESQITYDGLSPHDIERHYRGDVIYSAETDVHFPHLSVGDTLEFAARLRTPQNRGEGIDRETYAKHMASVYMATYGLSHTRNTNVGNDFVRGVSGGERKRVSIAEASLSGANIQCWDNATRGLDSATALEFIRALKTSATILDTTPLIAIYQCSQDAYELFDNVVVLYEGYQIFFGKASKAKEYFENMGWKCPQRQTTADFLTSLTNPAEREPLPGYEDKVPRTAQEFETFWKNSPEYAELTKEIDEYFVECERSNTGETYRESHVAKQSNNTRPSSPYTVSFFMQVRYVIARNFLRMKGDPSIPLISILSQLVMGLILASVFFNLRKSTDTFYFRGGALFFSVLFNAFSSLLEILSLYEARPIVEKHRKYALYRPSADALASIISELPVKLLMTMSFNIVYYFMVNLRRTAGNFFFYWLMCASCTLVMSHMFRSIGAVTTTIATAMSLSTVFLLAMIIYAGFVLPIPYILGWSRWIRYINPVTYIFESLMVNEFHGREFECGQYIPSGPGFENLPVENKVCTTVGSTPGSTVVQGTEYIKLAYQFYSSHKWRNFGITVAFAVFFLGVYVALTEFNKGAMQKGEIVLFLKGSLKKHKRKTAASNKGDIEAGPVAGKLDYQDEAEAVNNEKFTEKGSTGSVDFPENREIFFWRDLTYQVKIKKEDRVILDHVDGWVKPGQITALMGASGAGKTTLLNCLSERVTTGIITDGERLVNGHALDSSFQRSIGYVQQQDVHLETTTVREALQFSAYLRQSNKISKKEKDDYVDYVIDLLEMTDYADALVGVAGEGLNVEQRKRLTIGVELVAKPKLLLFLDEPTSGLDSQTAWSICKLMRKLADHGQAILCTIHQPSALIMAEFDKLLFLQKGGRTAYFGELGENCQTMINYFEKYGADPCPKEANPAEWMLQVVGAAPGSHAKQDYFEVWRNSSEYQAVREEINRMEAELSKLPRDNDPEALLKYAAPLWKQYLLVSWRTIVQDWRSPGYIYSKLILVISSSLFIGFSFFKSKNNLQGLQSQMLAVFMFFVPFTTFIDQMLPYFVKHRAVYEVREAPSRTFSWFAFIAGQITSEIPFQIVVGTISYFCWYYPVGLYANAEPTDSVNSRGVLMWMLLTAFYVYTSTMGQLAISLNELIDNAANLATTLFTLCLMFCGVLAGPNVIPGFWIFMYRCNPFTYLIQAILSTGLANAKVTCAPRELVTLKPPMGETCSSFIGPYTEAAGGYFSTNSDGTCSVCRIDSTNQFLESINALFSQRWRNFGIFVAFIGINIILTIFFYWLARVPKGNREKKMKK
Put plainly: Inhibition of CDR2-mediated efflux of rhodamine 6G in Candida albicans CAI4 at 800 ug/ml up to 60 mins by spectrofluorimetry in presence of 2 mM 2-deoxyglucose treated for 2 hrs before compound addition. In short, it runs like this:
(§2)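 C. albicans CAI4 secondary culture (YEPD, 30 °C, ~5 h) washed in PBS, 2% cell suspension de-energised with 2 mM 2-deoxyglucose on rocker 2 h; R6G loaded, cells pelleted, washed, resuspended in PBS with or without 2% glucose; compound at 800 µg/ml with MeOH/DMSO 1:1 solvent control; supernatant R6G fluorescence read (ex 529, em 553 nm) over time.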

Test [6] addresses Multidrug resistance protein CDR1 (Candida albicans) (UniProt P43071). Put plainly: Inhibition of CDR1-mediated efflux of rhodamine 6G in Candida albicans CAI4 at 800 ug/ml up to 60 mins by spectrofluorimetry in presence of 2 mM 2-deoxyglucose treated for 2 hrs before compound addition. In a few lines:
as §2

Test [7] has as its system Candida albicans. Put plainly: Effect of membrane integrity of Candida albicans CAI4 at 800 ug/ml after 48 hrs by spot assay in presence of 300 ug/ml congo red. Type of test: functional, organism-based. In a few lines: (§3)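 Spot assay on YEPD-agar plates containing compound (with Congo red or calcofluor white where applicable); solvent (MeOH/DMSO 1:1) and YEPD-only control plates; CAI4 primary culture 16 h, secondary 5 h at 30 °C from 4% inoculum, diluted in 0.9% saline; 10⁵ to 10⁰ cells spotted; 30 °C 48 h, growth scored.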

For test [8], the system named is Candida albicans. Nature of the test: Effect of membrane integrity of Candida albicans CAI4 at 800 ug/ml after 48 hrs by spot assay in presence of 300 ug/ml calcofluor white. The test is classed as functional, organism-based. In a few lines: as §3
The test system of test [9] is Candida albicans. Nature of the test: Antifungal activity at Candida albicans CAI4 assessed as reduction in colony formation at 1 mg/ml after 48 hrs by spot assay. The test is classed as functional, organism-based. In short, it runs like this:
as §3

A further test concerns ATP. Put plainly: Binding affinity to ATP at 50 uM in HEPES buffer of pH 7.2 by spectrophotometry. In a few lines:
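UV-vis titration: compound held constant at 50 µM in HEPES pH 7.2, titrated with NaATP (from 10^-2 M stock) over 0–3 equiv; absorbance change followed; binding constant from Benesi–Hildebrand plot.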

Multidrug resistance protein CDR1 (Candida albicans), sequence (P43071 whole entry, looked up): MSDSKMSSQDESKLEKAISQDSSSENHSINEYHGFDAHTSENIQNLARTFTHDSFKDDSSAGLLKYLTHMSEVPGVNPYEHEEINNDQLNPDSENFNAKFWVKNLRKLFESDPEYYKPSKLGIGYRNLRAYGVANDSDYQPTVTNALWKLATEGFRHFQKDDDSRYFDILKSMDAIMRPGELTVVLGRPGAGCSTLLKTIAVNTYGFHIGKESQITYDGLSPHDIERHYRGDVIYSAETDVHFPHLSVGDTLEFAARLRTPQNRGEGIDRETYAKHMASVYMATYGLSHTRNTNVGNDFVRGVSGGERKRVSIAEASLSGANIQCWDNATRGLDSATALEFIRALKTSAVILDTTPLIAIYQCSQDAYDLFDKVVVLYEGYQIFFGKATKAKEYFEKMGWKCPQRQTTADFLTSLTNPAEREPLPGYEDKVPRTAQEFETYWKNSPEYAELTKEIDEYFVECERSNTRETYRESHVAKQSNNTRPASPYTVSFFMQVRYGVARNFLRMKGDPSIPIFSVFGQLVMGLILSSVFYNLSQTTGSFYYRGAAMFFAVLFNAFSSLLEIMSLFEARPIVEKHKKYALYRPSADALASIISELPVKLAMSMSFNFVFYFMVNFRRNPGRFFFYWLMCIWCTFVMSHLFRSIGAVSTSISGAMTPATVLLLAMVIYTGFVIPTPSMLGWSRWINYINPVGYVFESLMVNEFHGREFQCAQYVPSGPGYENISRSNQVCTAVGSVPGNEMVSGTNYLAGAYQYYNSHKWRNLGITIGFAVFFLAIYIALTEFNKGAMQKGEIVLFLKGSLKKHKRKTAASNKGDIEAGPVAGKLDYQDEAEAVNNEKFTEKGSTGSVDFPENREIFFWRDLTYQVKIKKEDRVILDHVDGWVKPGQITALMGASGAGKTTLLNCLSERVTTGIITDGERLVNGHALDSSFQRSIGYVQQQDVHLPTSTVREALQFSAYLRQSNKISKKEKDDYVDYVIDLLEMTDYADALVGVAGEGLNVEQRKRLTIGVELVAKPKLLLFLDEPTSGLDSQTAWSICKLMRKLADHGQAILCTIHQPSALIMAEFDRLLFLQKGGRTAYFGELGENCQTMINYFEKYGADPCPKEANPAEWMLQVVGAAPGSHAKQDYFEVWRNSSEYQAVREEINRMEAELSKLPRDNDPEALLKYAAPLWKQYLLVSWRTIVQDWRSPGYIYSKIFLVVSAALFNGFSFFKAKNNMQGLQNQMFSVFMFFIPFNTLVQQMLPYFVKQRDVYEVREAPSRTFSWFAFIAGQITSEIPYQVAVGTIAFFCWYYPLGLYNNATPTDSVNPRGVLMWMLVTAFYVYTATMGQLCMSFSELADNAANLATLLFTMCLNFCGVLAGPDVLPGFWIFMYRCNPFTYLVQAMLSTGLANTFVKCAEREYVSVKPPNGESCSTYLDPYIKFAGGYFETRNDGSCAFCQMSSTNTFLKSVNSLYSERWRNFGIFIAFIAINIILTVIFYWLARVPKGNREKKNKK

With `O=C(O)c1cccc2c(=O)c3ccccc3n(CC(O)CN3CCCC3)c12` (stereo not given), the inhibition entry (in [1]; in test [5]; in test [6]; in the test with Candida albicans [9]) was “Active” throughout. In addition, the figures for the Activity in test [2] and in test [3] were 100% and 60%, respectively. Besides, the MIC80 in the test with Candida albicans [4] was 781 µg/mL (≈ 2130 µM). Besides, the inhibition entry in the test with Candida albicans [7] and in the test with Candida albicans [8] was “inactive” in each case. The Ka entry with ATP was “inactive”.
